Source: ChEMBL document CHEMBL1146552, “Cytotoxic diterpenes from Scoparia dulcis” (2003)
Counter-ions that a name gives are not always drawn. Active and inactive are the calls of the source. The calls are words filed in the database; no cut-off is given here.

Columns and labels:
NUGC-4 = assay: Cytotoxicity against human NUGC4 cells by MTT assay; format: functional; details: for EC50: read-out: ED50 (the source's name)
Method in brief: (§1)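 Human stomach cancer cells grown in RPMI-1640 complete medium; test materials prepared and cells cultured in medium with 0.25% DMSO. Serial dilutions at 250, 125, 62.5, 31.25 and 15.63 μg/mL, three replicates per concentration. Percent mortality by MTT, with cells in medium or medium-DMSO taken as 100% survival; ED50 (μM) derived, mean ± standard error. Vinblastine sulfate and mitomycin C as positive controls.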

[1] = (§2) Cytotoxicity against human SCL37'6 cells by MTT assay; format: functional; details: read-out: ED50 (the source's name); method in brief: as §1
[2] = (§3) Cytotoxicity against human KATO III cells by MTT assay; format: functional, KATO III cell; details: read-out: ED50 (the source's name); method in brief: as §1
[3] = (§4) Cytotoxicity against human SCL9 cells by MTT assay; format: functional; details: read-out: ED50 (the source's name); method in brief: as §1
[4] = (§5) Cytotoxicity against human SCL cells by MTT assay; format: functional; details: read-out: ED50 (the source's name); method in brief: as §1
[5] = Cytotoxicity against human SCL6 cells by MTT assay; format: functional; details: read-out: ED50 (the source's name); method in brief: as §1
SCL-6 (Homo sapiens) = assay: Cytotoxicity against human SCL6 cells by MTT assay
SCL37'6 = assay: as §2; format: functional; method in brief: as §1
KATO III cell = assay: as §3; format: functional; method in brief: as §1
SCL9 = assay: as §4; format: functional; method in brief: as §1
SCL = assay: as §5; format: functional; method in brief: as §1

Row | SMILES | EC50 (NUGC-4) | EC50 [1] | EC50 [2] | EC50 [3] | EC50 [4] | EC50 [5] | Activity (NUGC-4) | Activity (SCL-6 (Homo sapiens)) | Activity (SCL37'6) | Activity (KATO III cell) | Activity (SCL9) | Activity (SCL)
1 | CC1(C)[C@@H](O)CC[C@@]2(C)[C@H]1[C@H](OC(=O)c1ccccc1)C[C@H]1CC(=O)[C@]3(C)CC[C@]12C3 | 123 µM | 45.8 µM | 71.7 µM | 57.9 µM | 19.5 µM | 62.9 µM |  |  |  |  |  | 
2 | CC1(C)CC[C@]2(C)CC[C@]3(C)[C@H]4CC=C5[C@@H](CC[C@H](O)C5(C)C)[C@]4(C)CC[C@@]3(C)[C@@H]2C1 |  |  |  |  |  |  | inactive | inactive | inactive | inactive | inactive | inactive
3 | COc1ccc2[nH]c(=O)oc2c1 |  |  |  |  |  |  | inactive | inactive | inactive | inactive | inactive | inactive
4 | C[C@@]12CC[C@]3(C1)[C@H](CC2=O)C[C@@H](OC(=O)c1ccccc1)[C@@H]1[C@]3(C)CCC[C@]1(C)C(=O)O [4-EPI-SCOPADULCIC ACID B] | 110 µM | 59.3 µM | 124 µM | 48.3 µM | 37 µM | 137 µM |  |  |  |  |  | 
5 | C[C@@]12CC[C@]3(C1)[C@@H](C[C@@H](OC(=O)c1ccccc1)[C@H]1[C@](C)(CO)CCC[C@@]13C)C[C@@H]2O [DULCIDIOL] | 105 µM | 42.6 µM | 29 µM | 41.6 µM | 45.3 µM | 46 µM |  |  |  |  |  | 
6 | CO[C@@]12[C@H](COC(N)=O)C3=C(C(=O)C(C)=C(N)C3=O)N1C[C@@H]1N[C@@H]12 [MITOMYCIN] | 19.1 µM | 19 µM | 49 µM | 17.4 µM | 20.2 µM | 20.7 µM |  |  |  |  |  | 
7 | C=C1C[C@@H](OC(=O)c2ccccc2)C2[C@](C)(CO)CCC[C@]2(C)[C@@H]1CC/C(C)=C/CO (some centres undefined) [SCOPADIOL] | 16.6 µM | 8.9 µM | 9.7 µM | 12.2 µM | 22.8 µM | 12.2 µM |  |  |  |  |  | 
8 | C[C@@]12CC[C@]3(C1)[C@H](CC2=O)C[C@@H](OC(=O)c1ccccc1)[C@H]1[C@](C)(CO)CCC[C@@]13C [SCOPADULCIOL] | 33.3 µM | 24.4 µM | 35.5 µM | 37.7 µM | 22 µM | 32.8 µM |  |  |  |  |  | 
9 | CC[C@]1(O)C[C@@H]2CN(CCc3c([nH]c4ccccc34)[C@@](C(=O)OC)(c3cc4c(cc3OC)N(C)[C@H]3[C@@](O)(C(=O)OC)[C@H](OC(C)=O)[C@]5(CC)C=CCN6CC[C@]43[C@@H]65)C2)C1 [VINBLASTINE SULFATE] | 5.3 µM | 5.3 µM | 6.1 µM | 5.3 µM | 5.9 µM | 6.1 µM |  |  |  |  |  | 
